Data reported in ChEMBL document CHEMBL3351590, “8-Methyltryptanthrin-induced differentiation of P19CL6 embryonal carcinoma cells into spontaneously beating cardiomyocyte-like cells” (2014).
Activity calls are given as the source filed them. The rule behind the calls is not given here.

Columns and labels:
[1] = Induction of differentiation of C3H/He mouse P19CL6 cells assessed as beating rate of cardiomyocyte-like cells at 1 uM on day 18 (reference value: 45.2 +/- 4.2 bpm); assay type: functional
[2] = Decrease in Cav1.3 gene expression in C3H/He mouse P19CL6 cells at 1 uM on day 10 and day 18 by RT-PCR analysis; assay type: functional, cell-based
How it was run: (§1)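 P19CL6 cells are cultured in α-MEM with 10% FBS, with compound (final DMSO ≤0.1%) renewed every 48 h. Total RNA is taken on day 10 and/or 18 and reverse-transcribed with random primers. Real-time PCR: 95 °C 10 min, then 40 cycles of 95 °C 15 s and 60 °C 1 min. Expression is normalized to G3PDH and given as a ratio to day 0.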

P19CL6 [3] = assay: Induction of Cav1.2 gene expression in C3H/He mouse P19CL6 cells at 1 uM by RT-PCR analysis; assay type: functional, cell-based; settings: TDE = time-dependent effect; how it was run: as §1
P19CL6 [4] = assay: Induction of differentiation of C3H/He mouse P19CL6 cells assessed as aggregate formation on day 10 by phase contrast microscopic analysis; assay type: functional, cell-based
How it was run: (§2)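 Cells are seeded at 2.0 × 10^4 per 35 mm dish in α-MEM with 10% FBS, penicillin and streptomycin, plus compound (final DMSO ≤0.1%), with medium changed every 48 h. Aggregates and beating aggregates are counted every 2 days by phase-contrast microscopy in five ×100 fields (total 8.8 mm2), up to day 18. Mean ± SEM, n = 7.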

[5] = Induction of Cav1.2 gene expression in C3H/He mouse P19CL6 cells at 1 uM on day 10 by RT-PCR analysis relative to control; assay type: functional; how it was run: as §1
[6] = Induction of GJA5 gene expression in C3H/He mouse P19CL6 cells at 1 uM on day 18 by RT-PCR analysis relative to control; assay type: functional; how it was run: as §1
P19CL6 [7] = assay: Induction of GATA4 gene expression in C3H/He mouse P19CL6 cells at 1 uM by RT-PCR analysis; assay type: functional, cell-based; settings: TDE = time-dependent effect
How it was run: (§3)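 Cardiac gene qPCR (α-MHC, GATA4, BMP2) in P19CL6 cells kept in α-MEM/10% FBS with agent, medium renewed at 48 h intervals. RNA is harvested on days 10 and 18 and reverse-transcribed with random primers. PCR runs 40 cycles (95 °C 15 s, 60 °C 1 min). Values are normalized to G3PDH, expressed relative to day 0, as mean ± SEM, n = 4.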

[8] = Induction of GJA1 gene expression in C3H/He mouse P19CL6 cells at 1 uM on day 18 by RT-PCR analysis relative to control; assay type: functional; how it was run: as §1
P19CL6 [9] = assay: Induction of differentiation of C3H/He mouse P19CL6 cells assessed as beating aggregate formation at 0.1 to 1 uM using compound dissolved in 0.03% DMSO by phase contrast microscopic analysis; assay type: functional, cell-based; how it was run: as §2
[10] = Induction of GATA4 gene expression in C3H/He mouse P19CL6 cells at 1 uM measured on day 10 and 18 by RT-PCR analysis relative to control; assay type: functional; how it was run: as §3
[11] = Decrease in Cav3.1 gene expression in C3H/He mouse P19CL6 cells at 1 uM on day 10 by RT-PCR analysis relative to control; assay type: functional, cell-based; how it was run: as §1
[12] = Induction of alpha-MHC gene expression in C3H/He mouse P19CL6 cells at 1 uM measured on day 10 and 18 by RT-PCR analysis relative to control; assay type: functional; how it was run: as §3
P19CL6 [13] = assay: Effect on GJC1 gene expression in C3H/He mouse P19CL6 cells at 1 uM by RT-PCR analysis; assay type: functional, cell-based; how it was run: as §1
[14] = Induction of differentiation of C3H/He mouse P19CL6 cells assessed as number of aggregates at 1 uM on day 18 by phase contrast microscopic analysis (reference value: 38.2 +/- 8.4/mm2); assay type: functional; how it was run: as §2
P19CL6 [15] = assay: Induction of differentiation of C3H/He mouse P19CL6 cells assessed as aggregate formation at 0.1 to 1 uM on day 18 by phase contrast microscopic analysis; assay type: functional, cell-based; how it was run: as §2
P19CL6 [16] = assay: Induction of differentiation of C3H/He mouse P19CL6 cells assessed as beating aggregate formation at 0.1 to 1 uM on day 18 by phase contrast microscopic analysis; assay type: functional, cell-based; how it was run: as §2
[17] = Induction of Cav1.2 gene expression in C3H/He mouse P19CL6 cells at 1 uM on day 18 by RT-PCR analysis relative to control; assay type: functional; how it was run: as §1
[18] = Induction of differentiation of C3H/He mouse P19CL6 cells assessed as number of beating aggregates at 1 uM on day 18 by phase contrast microscopic analysis; assay type: functional; how it was run: as §2
P19CL6 [19] = assay: Induction of differentiation of C3H/He mouse P19CL6 cells assessed as beating aggregate formation on day 10 by phase contrast microscopic analysis; assay type: functional, cell-based; how it was run: as §2
P19CL6 [20] = assay: Effect on Cav3.2 gene expression in C3H/He mouse P19CL6 cells at 1 uM by RT-PCR analysis; assay type: functional, cell-based; how it was run: as §1
P19CL6 [21] = assay: Induction of BMP2 gene expression in C3H/He mouse P19CL6 cells at 1 uM by RT-PCR analysis; assay type: functional, cell-based; settings: TDE = time-dependent effect; how it was run: as §3
P19CL6 [22] = assay: Induction of Cav3.1 gene expression in C3H/He mouse P19CL6 cells at 1 uM on day 18 by RT-PCR analysis; assay type: functional, cell-based; how it was run: as §1
P19CL6 [23] = assay: Effect on HCN4 gene expression in C3H/He mouse P19CL6 cells at 1 uM by RT-PCR analysis; assay type: functional, cell-based; how it was run: as §1
[24] = Induction of BMP2 gene expression in C3H/He mouse P19CL6 cells at 1 uM measured on day 10 and 18 by RT-PCR analysis relative to control; assay type: functional; how it was run: as §3
[25] = Induction of GJA5 gene expression in C3H/He mouse P19CL6 cells at 1 uM on day 10 by RT-PCR analysis relative to control; assay type: functional; how it was run: as §1
P19CL6 [26] = assay: Effect on HCN2 gene expression in C3H/He mouse P19CL6 cells at 1 uM by RT-PCR analysis; assay type: functional, cell-based; how it was run: as §1
[27] = Increase in area of beating aggregates in C3H/He mouse P19CL6 cells on day 18 by phase contrast microscopic analysis (reference value: 0.5 +/- 0.3 /mm2); assay type: functional
P19CL6 [28] = assay: Induction of Cav1.2 gene expression in C3H/He mouse P19CL6 cells on day 10 and 18 by RT-PCR analysis; assay type: functional, cell-based; how it was run: as §1
P19CL6 [29] = assay: Effect on GJA4 gene expression in C3H/He mouse P19CL6 cells at 1 uM by RT-PCR analysis; assay type: functional, cell-based; how it was run: as §1
P19CL6 [30] = assay: Induction of alpha-MHC gene expression in C3H/He mouse P19CL6 cells at 1 uM by RT-PCR analysis; assay type: functional, cell-based; settings: TDE = time-dependent effect; how it was run: as §3
P19CL6 [31] = assay: Effect on GJB1 gene expression in C3H/He mouse P19CL6 cells at 1 uM by RT-PCR analysis; assay type: functional, cell-based; how it was run: as §1
P19CL6 [32] = assay: Induction of differentiation of C3H/He mouse P19CL6 cells assessed as aggregate formation at 0.1 to 1 uM on day 10 by phase contrast microscopic analysis; assay type: functional, cell-based; how it was run: as §2
P19CL6 [33] = assay: Induction of differentiation of C3H/He mouse P19CL6 cells assessed as beating aggregate formation at 0.1 to 1 uM on day 10 by phase contrast microscopic analysis; assay type: functional, cell-based; how it was run: as §2
P19CL6 [34] = assay: Induction of Cav1.2 gene expression in C3H/He mouse P19CL6 cells; assay type: functional, cell-based; how it was run: as §1
P19CL6 [35] = assay: Induction of BMP2 gene expression in C3H/He mouse P19CL6 cells at 1 uM measured on day 10 and 18 by RT-PCR analysis; assay type: functional, cell-based; how it was run: as §3
P19CL6 [36] = assay: Induction of GATA4 gene expression in C3H/He mouse P19CL6 cells at 1 uM measured on day 10 and 18 by RT-PCR analysis; assay type: functional, cell-based; how it was run: as §3
P19CL6 [37] = assay: Induction of alpha-MHC gene expression in C3H/He mouse P19CL6 cells at 1 uM measured on day 10 and 18 by RT-PCR analysis; assay type: functional, cell-based; how it was run: as §3

With `Cc1ccc2c(c1)C(=O)c1nc3ccccc3c(=O)n1-2` the Activity [1] was 52.1 bpm, the inhibition [2] was “Active” and the Activity (P19CL6 [3]) was “tde”. The Activity (P19CL6 [4]) was “Dose-dependent effect”, the “fold change (FC)” value [5] was 1.9 and the “fold change (FC)” value [6] was 7.06. The Activity (P19CL6 [7]) was “tde”, the “fold change (FC)” value [8] was 1.38 and the Activity (P19CL6 [9]) was “Active”. For the same compound, the “fold change (FC)” value [10] was 30.3, the fold change (FC) [11] was 0.21 and the “fold change (FC)” value [12] was 1130.1. For the same compound, the Activity (P19CL6 [13]) was “inactive”, the Activity [14] was 47.3 /mm2 and the Activity (P19CL6 [15]) was “Active”. The Activity (P19CL6 [16]) was “Active”, the “fold change (FC)” value [17] was 3.38 and the Activity [18] was 33.7 /mm2. For the same compound, the Activity (P19CL6 [19]) was “Dose-dependent effect”, the Activity (P19CL6 [20]) was “inactive” and the Activity (P19CL6 [21]) was “tde”. For the same compound, the Activity (P19CL6 [22]) was “Active”, the Activity (P19CL6 [23]) was “inactive” and the “fold change (FC)” value [24] was 84.4. The “fold change (FC)” value [25] was 17.44, the Activity (P19CL6 [26]) was “inactive” and the Activity [27] was 2.7 mm2. For the same compound, the Activity (P19CL6 [28]) was “Dose-dependent effect”, the Activity (P19CL6 [29]) was “inactive” and the Activity (P19CL6 [30]) was “tde”. The Activity (P19CL6 [31]) was “inactive”.

In the case of `CCCc1ccc2c(c1)C(=O)c1nc3ccccc3c(=O)n1-2`, the Activity (P19CL6 [32]) is reported as “inactive”, the Activity (P19CL6 [33]) is reported as “inactive” and the Activity (P19CL6 [34]) is reported as “inactive”.

With `O=C1c2ccccc2-n2c1nc1ccccc1c2=O` the Activity (P19CL6 [32]) was “inactive”, the Activity (P19CL6 [33]) was “inactive” and the Activity (P19CL6 [34]) was “inactive”. The Activity (P19CL6 [35]) was “inactive”, the Activity (P19CL6 [36]) was “inactive” and the Activity (P19CL6 [37]) was “inactive”.

For `CCc1ccc2c(c1)C(=O)c1nc3ccccc3c(=O)n1-2`, the Activity (P19CL6 [32]) was “inactive”, the Activity (P19CL6 [33]) was “inactive” and the Activity (P19CL6 [34]) was “inactive”.
